Consider two compounds from ChEMBL document CHEMBL2424551, “Synthesis, in vitro evaluation and molecular modelling of naphthalimide analogue as anticancer agents” (2013).

The source made the active and inactive calls. The calls are words filed in the database; no cut-off is given here.

Assay [1] deals with DNA. The assay is described as follows: Binding affinity to calf thymus DNA assessed as change in melting temperature by thermal denaturation assay. The assay is classed as nucleic-acid assay. The conditions noted are these: Bos taurus.
Assay [2] deals with DNA. As to the kind of experiment: Binding affinity to calf thymus DNA assessed as DNA intercalation at 50 uM by UV-visible spectrophotometry. The format is nucleic-acid assay. The conditions noted are these: Bos taurus. The method, boiled down:
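ct-DNA titrated (4–100 µM) into phosphate-buffered solution (pH 7.0) of compound at 50 µM; absorption spectra recorded by UV–visible spectrophotometry, tracking band shift and hypochromism.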

The subject of assay [3] is DNA. As to the kind of experiment: Binding affinity to calf thymus DNA assessed as DNA intercalation at 50 uM by fluorescence spectrophotometry. The assay is classed as nucleic-acid assay. Particulars: Bos taurus. The method, boiled down:
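Fluorescence titration: increasing ct-DNA added to compound in phosphate buffer (pH 7.0); decrease in emission band at 500 nm monitored; binding constant derived from titration data by Benesi–Hildebrand method.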

The next assay concerns HCC 2998. As to the kind of experiment: Growth inhibition of human HCC2998 cells at 10 uM after 48 hrs by SRB assay. The format is functional. In a few lines:
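Cells grown in RPMI 1640 with 5% FBS and 2 mM L-glutamine, plated at 5000–40,000 cells/well by doubling time and preincubated 24 h (37 °C, 5% CO2); a time-zero plate is TCA-fixed. Single dose added, then 48 h incubation. Fixed with cold TCA, stained with 0.4% SRB, dye solubilized in 10 mM Tris base, absorbance at 515 nm; percent growth vs time-zero and untreated control.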

Turning to `Nc1ccc(Sc2ccc3c4c2cccc4c(=O)n2c4ccccc4nc32)cc1`, the shift in melting temperature (ΔTm) in the assay on DNA [1] turned out to be 8.2 °C. Besides, the outcome with DNA [2] and with DNA [3] was Active.

On to `O=c1[nH]cc(F)c(=O)[nH]1` [FLUOROURACIL], for which the “growth inhibition (GI)” value with HCC 2998 was “Active”.
